Assay results of several laboratories.
Oprm1: Mu-type opioid receptor (Oprm1, Mus musculus, UniProt P42866)
CNR1: Cannabinoid receptor 1 (CNR1, Homo sapiens, UniProt P21554)

Compound	target	effect on	mode	method	setting	endpoint	result
O=C(O)C(F)(F)OC(F)(F)C(F)(F)OC(F)(F)C(F)(F)OC(F)(F)C(F)(F)C(F)(F)C(F)(F)F	Fatty acid-binding protein, brain (Homo sapiens, UniProt O15540)	ligand displacement		fluorescence		Kd	20 nM
CC(C)[C@@H](CN1CCc2ccccc2C1)NC(=O)c1cccc(-c2cccc(O)c2)c1	Oprm1	ligand displacement		radioligand		Ki	1210 nM
CCCCC/C=C\C/C=C\C/C=C\Cc1ccccc1CCCC(=O)N[C@H](C)CO	CNR1	cAMP	agonist			EC50	315 nM
O=c1cc(CSc2ccc(N=Cc3ccc(F)cc3)cc2)occ1O	PPO3 (Agaricus bisporus, UniProt C7FF04)	enzyme activity	inhibitor	absorbance		IC50	53500 nM
CC(C)(NC(=O)c1nn(CCCCC#N)c2ccccc12)c1cccc(C(N)=O)c1	CNR1	ligand displacement		radioligand	cell membranes	Ki	460 nM
Cc1c(CC(=O)N[C@@H](CN2CCc3ccccc3C2)C(C)C)cccc1[N+](=O)[O-]	Oprm1	ligand displacement		radioligand		Ki	150 nM
CCCCCc1ccccc1C/C=C\C/C=C\C/C=C\CCCC(=O)N[C@H](C)CO	CNR1	β-arrestin recruitment	agonist			EC50	3440 nM
CC[C@H](C)[C@@H](C(=O)N1CCC[C@H]1c1nccs1)N(C)C(=O)[C@H](CC(C)C)N(C)C(=O)[C@H](Cc1ccc(OC)cc1)N(C)C(=O)/C=C(\C)OC	CNR1	β-arrestin recruitment	antagonist			IC50	11600 nM
CC(C)(C#N)CCCn1nc(C(=O)NC(C)(C)c2cccc(C(N)=O)c2)c2ccccc21	CNR1	ligand displacement		radioligand	cell membranes	Ki	250 nM
COc1cc2c(cc1OC)CN(CCc1ccc(NC(=O)c3cccc4c(=O)c5cccc(OC)c5[nH]c34)cc1)CC2	Histamine H4 receptor (HRH4, Homo sapiens, UniProt Q9H3N8)	cell-free assay				Ki	> 10000 nM
Cc1oc(-c2ccccc2)nc1CCOc1cccc2c1ccn2CCC(=O)O	Fatty acid-binding protein, intestinal (Homo sapiens, UniProt P12104, T55A)	ligand displacement		fluorescence		Kd	31900 nM
CCCCC/C=C\[C@H](C)/C=C\C/C=C\Cc1ccccc1CCCC(=O)N[C@H](C)CO	CNR1	β-arrestin recruitment	agonist			EC50	1960 nM
CCCCCn1nc(C(=O)NC(C)(C)c2cccc(C(N)=O)c2)c2ccccc21	CNR1	ligand displacement		radioligand	cell membranes	Ki	250 nM
CC(C)[C@H](CN1CCc2ccccc2C1)NC(=O)Cc1c[nH]c2ccccc12	Oprm1	ligand displacement		radioligand		Ki	420 nM
CC(C)(NC(=O)c1nn(CC2CCCC2)c2ccccc12)c1cccc(C(N)=O)c1	CNR1	ligand displacement		radioligand	cell membranes	Ki	130 nM
COc1cc2c3c(c1OC)-c1c(OC)ccc(Cl)c1CC3N(C)CC2 (racemic)	5-hydroxytryptamine receptor 2A (HTR2A, Homo sapiens, UniProt P28223)	cell-free assay		radioligand		Ki	893 nM
